Screening data from PubChem.
The full list was thinned out, with hits kept by preference.
PostGolgi ctrl: yeast control strain growth, post-Golgi counter-screen | efflux-deficient yeast background strain, growth absorbance A615, 16 h | inhibition, % at 10 µM | 98,000 compounds, 5% hits | AID 738
BB579 growth dn: reduces growth of yeast BB579 in restrictive medium. S. cerevisiae BB579 growth, OD615, 48 h. inhibition, % at 10 µM. 140,000 compounds, 0.51% hits. AID 804;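 active = inhibition above a set limit, 3 SD over the mean compound inhibition, cut at about 44% in these data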
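Test system: Saccharomyces cerevisiae DeaD strain BB579, replicative lifespan model yeast | Buffer or medium: Restrictive CSMM-D medium | Doses: One dose, 10 µM compound with 0.25% DMSO | Incubation: 48 h exposure, 30 °C | Detection: Culture absorbance at 615 nm | Control set: Amphotericin B at 10 µg/mL as positive control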
Yeast life ext: extends the lifespan of yeast. S. cerevisiae growth with nicotinamide, OD615; deaD strain in restrictive glucose medium. inhibition of the nicotinamide effect, % at 10 µM. 130,000 compounds, 0.68% hits;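 active = inhibition above a set limit, placed 3 SD over the median of all compounds, cut at about 26% in these data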;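 also: 0% = nicotinamide-treated wells and 100% = cells grown without nicotinamide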
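assay system = DeaD-strain S. cerevisiae | measured by = absorbance at 615 nm | probe or stimulus = nicotinamide 1.5 mM | buffer or medium = CSMM-D glucose medium, restrictive | times = 48 h at 30 °C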
PostGolgi yeast: growth inhibition of a yeast mutant, post-Golgi transport screen; post-Golgi transport phenotypic cell assay; inhibition, % at 10 µM; 98,000 compounds, 0.9% hits;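 also: yeast cells grown in 1536-well plates; yeast grown about 18 h at 30C before absorbance read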
* hit, by the source's call; nt = no result given. Rule as the data show it, unless noted: active = inhibition above about 30%; inactive = the rest.

SMILES | PostGolgi ctrl | BB579 growth dn | Yeast life ext | PostGolgi yeast
CCOC(=O)C1=C(CSc2nc3ccccc3s2)NC(=O)NC1c1cc(C)ccc1C (configuration not stated) | 37.1* | -49.4 | -11.2 | 12.0
COc1ccc2nc(NCCCNC(=O)c3cc(OC)c(OC)c(OC)c3)c(C#N)cc2c1 | 3.0 | -0.6 | -13.7 | 33.9*
O=C(Nc1cccc2ccccc12)c1ccccc1NS(=O)(=O)c1cccc2cccnc12 | nt | -49.1 | 8.4 | nt
Cc1ccc(CN2CCSc3ccc(C(=O)N4CCN(c5ncccn5)CC4)cc32)cc1 | 64.4* | -56.9 | 50.8 | 2.0
CCC(C)Nc1c2c(nc3c(-c4ccccc4)c(C)nn13)CCC2 (configuration not stated) | 38.9* | -23.2 | -19.7 | -5.4
Cc1ccc(Nc2cc(C)nc(-c3ccccc3O)n2)cc1 | 39.6* | -14.2 | -17.2 | -3.7
COc1ccc(-c2c(C)nn3c(N4CCN(Cc5ccccc5)CC4)cc(C)nc23)cc1OC | 4.2 | -9.2 | -17.3 | 3.5
Cc1ccc(-c2nnc(CSc3nnc(COc4ccccc4)n3-c3ccccc3)o2)cc1 | 16.2 | -26.6 | 2.5 | -0.8
O=c1cc(NCc2ccco2)[nH]c(=O)n1-c1ccc(Br)cc1 | 36.8* | -41.6 | 6.5 | 5.2
CC(CC(=O)NC1CCCC1)c1ccccc1 (configuration not stated) | 4.3 | -25.5 | -9.8 | -3.8
Cc1nc2ccc(C(C(F)(F)F)(C(F)(F)F)C(F)(F)F)cc2[nH]1 | 66.4* | 3.9 | -0.5 | 8.0
CC(=O)C1=C(c2ccccc2)OC(N)=C(C#N)C1c1ccccc1C (configuration not stated) | nt | 5.5 | 1.1 | nt
O=C1C(=C(O)c2ccccc2)C(=O)c2ccccc21 | 1.6 | -39.9 | 42.0* | 1.5
COC(=O)C1=C(CN2CCN(C)CC2)NC(=O)NC1c1cc(C)ccc1C (configuration not stated) | 4.2 | -51.7 | -10.0 | -4.5
Nc1ccc(Oc2ccc3nc(-c4ccccc4)c(-c4ccccc4)nc3c2)cc1 | 56.1* | -36.6 | -18.8 | 102.9*
COc1cccc(/C=N/N2CCN(c3ccncc3S(=O)(=O)N3CCCCC3)CC2)c1 | nt | -2.8 | 0.5 | nt
Cc1cc(C)c2c(N=NN(C)C)[nH]nc2n1 | 5.2 | 72.6* | -8.1 | -0.5
CCOc1cc(C#N)c(NC(=O)c2cccnc2Cl)cc1OCC | 6.3 | -41.1 | -9.5 | -3.4
CC1Cc2ccccc2N1C(=O)CN1C(=O)C(=O)N(Cc2ccccc2)C1=O (configuration not stated) | -14.4 | -50.3 | -3.1 | -8.1
COc1ccc(N(C)C(=S)Nc2ccc3nc(C)c(C)nc3c2)cc1 | nt | 4.8 | 42.5* | nt
COC(=O)C(=O)/C=C(\O)c1ccc(C)cc1 | 1.0 | -19.5 | 72.6* | -0.6
Cc1cnnn1-c1ccc(C(=O)CCl)cc1 | 5.6 | -19.0 | 40.5 | 8.9
COc1ccccc1CNC(=O)CSc1nc2nc(C)cc(C)n2n1 | -1.8 | 7.4 | -25.5 | 0.9
Cc1nc2c(-c3ccc(F)cc3)c(C)nn2c(C)c1CCC(=O)N1CCC(Cc2ccccc2)CC1 | 32.1* | 26.8 | -10.7 | 5.4
COc1ccc(O)c(C(=O)CC(=O)c2ccccc2)c1 | 33.1* | -13.1 | -29.8 | 11.8
SMILES | PostGolgi ctrl | BB579 growth dn | Yeast life ext | PostGolgi yeast
Cc1nc(SCC(=O)N2CCN(c3ccccc3)CC2)c2oc3ccccc3c2n1 | 34.9* | -55.2 | -1.7 | 0.3
COc1ccc(S(=O)(=O)n2oc(=O)cc2-c2ccccc2)cc1 | 7.5 | 21.2 | 32.2 | 28.1
CCCCc1ccc(N2C(=O)[C@@H]3C(CC(N)=O)NC4(C(=O)Nc5ccc(F)cc54)[C@@H]3C2=O)cc1 (some centres not stated) | 17.3 | -9.2 | -13.8 | 2.6
O=C(Nn1cnnc1)c1ccccc1CCc1ccccc1 | 16.8 | -11.7 | -2.0 | -10.3
C/C(=N\N=C(/N)SC1CC(=O)N(c2ccc(Cl)c(Cl)c2)C1=O)c1cccs1 (configuration not stated) | 57.1* | -46.3 | -11.3 | 101.8*
CCCCn1c(=O)cc(O)c2ccccc21 | 8.9 | -15.0 | 5.7 | -5.7
Cc1ccc(C(=O)Nc2ccc(Br)c(C(F)(F)F)c2)cc1 | 26.7 | 4.0 | -26.8 | 35.6*
CCc1nc(SCC(=O)N2CCCc3ccccc32)c2oc3ccccc3c2n1 | 37.3* | -50.2 | -19.4 | 11.4
C=CCC1c2cccc(C(=O)O)c2C(=O)N1c1ccc(Cl)cc1 (configuration not stated) | 12.3 | -17.1 | 36.1 | -7.3
O=C1CC(N2CCN(c3nc4ccccc4s3)CC2)C(=O)N1c1cccc(F)c1 (configuration not stated) | 16.7 | 2.2 | -7.1 | 0.5
CCOc1ccccc1C(=O)N1CCN=C1SCc1cccnc1 | 0.8 | -14.1 | -6.4 | -3.5
CC(C)C(c1nnnn1CCc1ccccc1)N1CCOCC1 (configuration not stated) | -3.8 | -13.9 | -6.4 | 10.7
C[n+]1cnc(-c2ccccc2)cc1-c1ccccc1 | nt | 9.1 | 0.9 | nt
CCC(CC)c1nnc(NC(=O)c2cc(C(=O)OC)cc([N+](=O)[O-])c2)s1 | nt | -9.3 | 2.8 | nt
NC(=O)CS(=O)(=O)c1nc2ccccc2n1CC(=O)N1CCCCC1 | 4.0 | -45.9 | -9.8 | 3.3
COC(=O)C1=C(CSCc2ccccc2)NC(=O)NC1c1cc(C)ccc1C (configuration not stated) | 8.1 | -24.4 | -3.6 | -24.1
Cc1cc(C)n(-c2cc(N3CCN(C(=O)c4cccc(F)c4)CC3)ccc2[N+](=O)[O-])n1 | nt | -18.5 | -4.7 | nt
CCC(C(=O)OC)n1cnc2c(cnn2-c2ccc(Cl)cc2)c1=O (configuration not stated) | 40.8* | -22.1 | -3.8 | 1.0
Cc1ccccc1NC(=O)C1CCCN(S(=O)(=O)c2cnc[nH]2)C1 (configuration not stated) | 60.0* | 33.1 | -9.6 | 3.7
O=C(NCc1ccco1)c1ccc(Cn2c(=O)c3sccc3n(Cc3cccc(F)c3)c2=O)cc1 | 38.3* | -55.8 | -4.4 | -5.8
Cc1ccccc1OCCCCc1c(C)n[nH]c1C | 45.5* | 4.0 | -13.6 | 1.9
CC(C)(C)c1ccc(-c2nc(NCc3cccnc3)c3ccccc3n2)cc1 | nt | -0.3 | -9.0 | nt
NC(=O)C1CCN(c2nc(-c3ccc(Br)cc3)cs2)CC1 | nt | -17.7 | 4.3 | nt
Fc1cccc(-c2cc3nc4c(c(NCc5ccco5)n3n2)CCCC4)c1 | 49.4* | -35.6 | -11.4 | 3.1
N#Cc1nc(-c2ccccc2Cl)oc1NCc1ccco1 | 31.4* | -5.0 | -30.5 | -1.9
SMILES | PostGolgi ctrl | BB579 growth dn | Yeast life ext | PostGolgi yeast
CC(=O)NS(=O)(=O)c1cccnc1Nc1cccc(Cl)c1C | nt | -21.0 | 2.6 | nt
CCOc1ccc(NC(=O)CSC(N)=O)cc1 | -9.7 | -18.8 | -5.9 | -8.0
O=C(NCCc1ccccc1)C1CC(c2ccccc2O)=NO1 (configuration not stated) | 17.0 | -4.9 | -24.1 | 3.6
CC(=O)c1ccc(Oc2cc(C)nc(N3CCOCC3)n2)cc1 | nt | 0.4 | -5.7 | nt
CCn1c(SCC(=O)Nc2sc3c(c2C#N)CCCC3)nnc1-c1ccncc1 | nt | -40.1 | nt | nt
O=c1c2ccc(Cl)cc2[nH]c(=S)n1CCC1=CCCCC1 | nt | -33.0 | 0.4 | nt
